The list is not random: actives were taken first. Their share in the collection is about 1.9%.
Scp-1 inhibitor – Scp-1 phosphatase inhibitors, primary screen, biochemical, colorimetric, uHTS. Carboxy-terminal domain RNA polymerase II polypeptide A small phosphatase 1 (Homo …. Recombinant Scp1, phosphopeptide, malachite green phosphate absorbance. inhibition, % at 20 µM. 0.88% of 340,000 active;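 active = inhibition above about 50% at 20 µM, limit read from the data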;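 note: plate controls were DMSO wells with enzyme for no effect and wells lacking enzyme for full effect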
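System: truncated SCP-1 phosphatase (76-261aa); medium: Tris acetate buffer pH 5.5 with MgCl2 and Tween-20; incubation: 45 min room-temperature reaction, 5 min colour, 30 min stabiliser; compound: single 20 µM dose, 1% DMSO; reagent: Phosphorylated 17-residue peptide substrate; read-out: % inhibition at 20 µM; technique: colorimetric free-phosphate detection, absorbance 630 nm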
STEP block – STEP phosphatase inhibitors, primary screen, biochemical, fluorescence intensity, uHTS; recombinant STEP, OMFP fluorogenic substrate; inhibition, % at 20 µM; 0.25% of 360,000 active; AID 588621, 2011;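 active = inhibition at 20 µM, scaled per plate between control wells, above about 37%, limit read from the data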;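 note: 0% = DMSO with enzyme and substrate and 100% = substrate only without enzyme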
Target sequence (P54829 whole entry, looked up): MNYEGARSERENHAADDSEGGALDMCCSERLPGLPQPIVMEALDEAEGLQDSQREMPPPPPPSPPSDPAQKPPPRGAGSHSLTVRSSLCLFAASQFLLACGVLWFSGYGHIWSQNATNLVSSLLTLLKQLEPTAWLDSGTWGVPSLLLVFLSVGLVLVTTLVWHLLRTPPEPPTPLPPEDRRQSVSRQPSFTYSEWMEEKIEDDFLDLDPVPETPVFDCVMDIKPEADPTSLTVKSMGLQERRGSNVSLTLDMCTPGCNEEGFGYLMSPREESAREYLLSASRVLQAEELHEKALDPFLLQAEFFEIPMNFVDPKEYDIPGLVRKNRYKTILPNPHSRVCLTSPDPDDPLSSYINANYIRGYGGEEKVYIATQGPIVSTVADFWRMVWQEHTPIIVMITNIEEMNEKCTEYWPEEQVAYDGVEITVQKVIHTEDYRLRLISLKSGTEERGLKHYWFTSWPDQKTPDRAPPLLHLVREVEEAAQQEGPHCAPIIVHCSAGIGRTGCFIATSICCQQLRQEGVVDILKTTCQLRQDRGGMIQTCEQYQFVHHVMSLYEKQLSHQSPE
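Also added – OMFP at 25 µM · Test system – STEP tyrosine phosphatase · Technique – FITC-channel fluorescence of OMFP product · Schedule – 20 min at room temperature, dark · Evaluation – control-normalized % inhibition with plate pattern correction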
LMPTP block – LMPTP phosphatase inhibitors, primary screen, biochemical, fluorescence intensity, uHTS; recombinant LMPTP-A, OMFP fluorogenic substrate; inhibition, % at 20 µM; 0.22% of 360,000 active;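 active = compounds that cut the enzyme signal by at least half of the control window in the single-dose screen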;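 note: plate controls were DMSO wells with enzyme plus substrate for no effect and substrate without enzyme for full effect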
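material = LMPTP-A | quantity = 0.625 nM enzyme | reagent = OMFP substrate, 400 µM final | buffer or medium = Bis-Tris pH 6.0, DTT, detergent | detection = endpoint fluorescence intensity from OMFP dephosphorylation | dosing = single 20 µM dose | read-out basis = % inhibition relative to no-enzyme and uninhibited control wells | control set = no-enzyme and uninhibited controls | timing = 50 min at room temperature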
SUMO1 PPI mod – modulators of SUMO1 protein-protein interactions, primary screen, biochemical, uHTS. 0.33% of 360,000 active. AID 602429, 2012. SUMO1 binding to a labelled peptide, TR-FRET, 1 h. inhibition, % at 20 µM. Small ubiquitin-related modifier 1 (Homo sapiens), P63165; in the data active = inhibition above about 37%
FAS TE block – FAS thioesterase domain inhibitors, primary screen, biochemical, fluorescence intensity, uHTS; Fatty acid synthase (Homo sapiens), P49327; recombinant FAS-TE, OMFH fluorogenic substrate, fluorescence endpoint; inhibition, % at 15 µM; 0.67% of 360,000 active; AID 602261, 2012;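 active = compounds whose normalised, plate-corrected inhibition of enzyme fluorescence in the single-dose primary screen is 50% or more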;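 note: 0% = DMSO with enzyme and 100% = substrate without enzyme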
FAS-TE conf – FAS thioesterase domain inhibitors, confirmation, biochemical, fluorescence intensity, single concentration; shares compounds with FAS TE block; recombinant FAS-TE, OMFH fluorogenic substrate; inhibition, % at 15 µM; 45% of 2,300 active; AID 624325, 2012;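 active = compounds inhibiting the enzyme by at least 50% at 15 µM in any one of the replicates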;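 note: 0% = enzyme with DMSO only and 100% = wells lacking enzyme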
Starred values were filed as active, the others as inactive; / = no result given.

SMILES	Scp-1 inhibitor	STEP block	LMPTP block	SUMO1 PPI mod	FAS TE block	FAS-TE conf
CCN1C(=O)[C@H]2[C@@H](c3ccc(C)cc3)N3C(=O)N(c4ccccc4)C(=O)[C@@]3(Cc3ccc(Cl)cc3)[C@H]2C1=O	-8	0	0	1	63*	32
Cc1ccc(C)c(Cn2cnc3c(cnn3C(C)(C)C)c2=O)c1	0	6	1	-1	13	/
Cc1c(C)c2ccc(OCC(=O)NCc3ccccn3)cc2oc1=O	-6	2	-1	-5	-1	/
O=C(c1ccc(Cl)c([N+](=O)[O-])c1)N1CCN(S(=O)(=O)c2ccc(Cl)cc2)CC1	-11	-2	0	-13	51*	30*
CCOC(=O)C1CCN(C(=O)c2cc3cc4ccc(C)cc4nc3o2)CC1	-3	1	0	-28	55*	62*
CCCCN(C=O)c1c(CC)nc2c(OCc3ccc(Cl)cc3Cl)cccn12	/	0	5	5	55*	61*
O=C(CN1C(=O)NC2(CCCc3ccccc32)C1=O)NCc1ccc(Cl)cc1Cl (configuration not stated)	-15	-3	0	1	21	/
O=C(NCCS(=O)(=O)c1ccc(Br)cc1)c1ccc(Cl)cc1Cl	-4	0	-1	3	7	/
CCOC(=O)/C(=C/C=C1\Sc2cc(C)c(C)cc2N1CC)C(C)=O	8	-47	12	-40	-141	/
Cc1ccc(NC(=O)C2(c3ccc([N+](=O)[O-])cc3)CCCC2)cc1	-12	1	1	-20	60*	51*
CC(C)(CO)C(O)C(=O)NCCCO (configuration not stated)	-1	-3	-1	7	-5	/
Cc1ccc(S(=O)(=O)Nc2ccc3c(c2)CC(=O)N([C@H](C)CO)C[C@@H](C)[C@H](CN(C)Cc2ccc(-c4ccccc4)cc2)O3)cc1	9	-2	2	5	73*	23
Cc1ccc(NC(=S)N=Nc2c(O)n(C)c3ccc(S(=O)(=O)N4CCOCC4)cc23)cc1C	13	5	2	-4	73*	9
CC(/C=C1\SC(=S)N(c2ccc(C(=O)O)cc2)C1=O)=C\c1ccccc1	18	2	17	57*	90*	14
CCOC(=O)[C@]12CCC=C1N(CCC1=CCCCC1)C(=O)[C@H](CC(=O)N1CCN(C(=O)c3ccco3)CC1)C2	/	/	-2	4	-8	/
Cc1nc(N2CCN(S(=O)(=O)c3ccccc3C#N)CC2)c2c(-c3cccs3)csc2n1	6	4	2	-7	51*	30
Cc1c(OCc2nn[nH]n2)ccc2c(-c3ccccc3)cc(=O)oc12	-4	0	-1	-11	76*	86*
CCc1noc(C)c1C(=O)OC(C)C(=O)Nc1cc([N+](=O)[O-])ccc1OC (configuration not stated)	-9	-1	0	-20	75*	33
CC(C)(C)n1cnnc1Sc1ncccc1[N+](=O)[O-]	-11	0	0	-26	-4	/
CCn1cc(C(=O)NCc2ccc3c(c2)OCO3)c(=O)c2cc(S(=O)(=O)N(C)C)ccc21	-8	-1	0	6	57*	42*
O=C(Nc1ccc(F)cc1)N(Cc1cccs1)Cc1cc2cc3c(cc2[nH]c1=O)OCO3	1	1	1	1	55*	34
CCOc1ccc(C(=O)c2cc3ccc(O)cc3oc2=O)cc1	-3	0	0	-23	-5	/
CSc1ccc(C(=S)N2CCCCCC2)cc1	1	6	1	2	10	/
COc1ccc(C(NC(=O)C2CCN(CCOc3ccc(Cl)cc3Cl)CC2)c2cccs2)cc1 (configuration not stated)	/	3	5	-7	23	/
CCCCC(=O)Nc1ccccc1C(=O)OCC(=O)c1ccc2c(c1)OCCO2	-8	3	2	2	56*	30
SMILES	Scp-1 inhibitor	STEP block	LMPTP block	SUMO1 PPI mod	FAS TE block	FAS-TE conf
Cc1ccc(S(=O)(=O)N2CCN(Cc3ccccc3)CC2)c(C)c1N(C)S(=O)(=O)c1ccccc1	1	1	1	-1	52*	13
COc1ccc(N2CCN(C(c3cccs3)C(C)NC(=O)C(=O)N3CCCCC3)CC2)cc1 (configuration not stated)	-5	29	0	-1	-2	/
Cc1ccc(C)c(S(=O)(=O)ON2C(=O)c3ccccc3C2=O)c1	-7	-2	-2	0	83*	88*
CC(C)CC1NC(=O)c2cc3ccccc3cc2-n2c1nc1ccc(Cl)cc1c2=O (configuration not stated)	/	-1	0	-7	74*	30
CC(=O)Cc1nsc(NC(=O)c2ccc(-c3ccc(Cl)cc3Cl)o2)n1	-9	-2	2	-8	7	/
CCn1c(SCC(=O)Nc2ncc(C(F)(F)F)cc2Cl)nnc1-c1ccccc1	1	-1	0	-6	70*	73*
COc1ccc(NC(=O)c2cccc(Oc3ccc([N+](=O)[O-])cc3Cl)c2)cc1	-20	0	5	-7	52*	9
COc1ccc(NC(=O)/C(C#N)=C\c2cc(C)n(-c3ccc4c(c3)OCO4)c2C)cc1	-7	-2	2	-4	54*	-5
COc1ccc(CNc2nc(-c3cccnc3)nn2S(C)(=O)=O)cc1	-6	-1	0	-1	-2	/
O=C(CCn1c(=O)c2ccccc2n(Cc2cccc([N+](=O)[O-])c2)c1=O)N1CCc2ccccc2C1	-7	3	3	-12	87*	47*
Cc1cc2oc(=O)cc(CN3CCN(S(=O)(=O)/C=C/c4ccccc4)CC3)c2cc1C	0	-1	-1	-9	54*	12
CCN1C(=O)[C@H]2[C@@H](c3ccc(C)cc3)N3C(=O)N(c4ccc(OC)cc4)C(=O)[C@@]3(Cc3ccccc3)[C@H]2C1=O	0	-2	0	-1	-5	/
C/C(=N/Nc1ncc(Br)cn1)c1ccc(Br)cc1	-5	-2	1	-2	3	/
